What was measured:
[1] = Selectivity index, ratio of IC50 for CHO cells to IC50 for chloroquine-sensitive Plasmodium falciparum D10; assay type: toxicity, cell-based; conditions: hamster; for Selectivity Index: cho; for selectivity ratio: CHO cells, read-out: Selectivity Index
How it was run: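 Calculated as IC50 (CHO, MTT assay) / IC50 (P. falciparum D10), using IC50s measured in this work.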

CHO = assay: Cytotoxicity against CHO cells by MTT assay; assay type: cell-based, Cricetulus griseus
How it was run: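 MTT viability assay on Chinese hamster ovary (CHO) cells, with emetine as the reference drug. IC50 is the average of n data sets.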

Plasmodium falciparum [2] = assay: Resistance index, ratio of IC50 for chloroquine-resistant Plasmodium falciparum Dd2 to IC50 for chloroquine-sensitive Plasmodium falciparum D10; assay type: functional
How it was run: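 Calculated as IC50 (Dd2) / IC50 (D10), using IC50s from the parallel in vitro assays on both P. falciparum strains.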

Plasmodium falciparum [3] = assay: Antiplasmodial activity against chloroquine-sensitive Plasmodium falciparum D10 by lactate dehydrogenase assay; assay type: functional, organism-based
How it was run: (§1)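 IC50s measured in vitro against P. falciparum D10 (chloroquine-sensitive) and Dd2 (chloroquine-resistant). Compounds insoluble in the test medium were added as suspensions in DMSO. Chloroquine served as the reference antimalarial. Values are averages over n data sets.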

Plasmodium falciparum [4] = assay: Antiplasmodial activity against chloroquine-resistant Plasmodium falciparum Dd2 by lactate dehydrogenase assay; assay type: functional, organism-based; how it was run: as §1
Plasmodium falciparum [5] = assay: Ratio of chloroquine IC50 to compound IC50 for chloroquine-resistant Plasmodium falciparum Dd2; assay type: functional

Structure (SMILES) | Selectivity Index [1] | IC50 (CHO; cho) [nM] | Ratio IC50 (Plasmodium falciparum [2]) | IC50 (Plasmodium falciparum [3]) [nM] | IC50 (Plasmodium falciparum [4]) [nM] | selectivity ratio [1] | IC50 (CHO; Cricetulus griseus, CHO) [nM] | IC50 (Plasmodium falciparum [3]; Plasmodium falciparum, D10) [nM] | Ratio IC50 (Plasmodium falciparum [5]) | IC50 (Plasmodium falciparum [4]; Plasmodium falciparum, Dd2) [nM]
C[C@H]1[C@@H](OCCNCCNc2ccnc3cc(Cl)ccc23)O[C@@H]2O[C@@]3(C)CC[C@H]4[C@H](C)CC[C@@H]1[C@@]24OO3 | 391 | 33000 | 2 | 84.6 | 153 | – | – | – | – | –
C[C@H]1[C@@H](OCCNCCNc2ccnc3cc(Cl)ccc23)O[C@@H]2O[C@@]3(C)CC[C@H]4[C@H](C)CC[C@@H]1[C@@]24OO3.O=C(O)C(=O)O | 77 | 1640 | 1 | 21.5 | 25.7 | – | – | – | – | –
C[C@H]1[C@@H](OCCNCCCNc2ccnc3cc(Cl)ccc23)O[C@@H]2O[C@@]3(C)CC[C@H]4[C@H](C)CC[C@@H]1[C@@]24OO3 | 317 | 37300 | 2 | 118 | 183 | – | – | – | – | –
C[C@H]1[C@@H](OCCNCCCNc2ccnc3cc(Cl)ccc23)O[C@@H]2O[C@@]3(C)CC[C@H]4[C@H](C)CC[C@@H]1[C@@]24OO3.O=C(O)C(=O)O | 12 | 170 | 1 | 14.3 | 19.8 | – | – | – | – | –
C[C@H]1[C@@H](OCCNc2ccc(Nc3ccnc4cc(Cl)ccc34)cc2)O[C@@H]2O[C@@]3(C)CC[C@H]4[C@H](C)CC[C@@H]1[C@@]24OO3 | – | – | 2 | 30.4 | 69.2 | – | – | – | – | –
C[C@H]1[C@@H](OCCNc2ccc(Nc3ccnc4cc(Cl)ccc34)cc2)O[C@@H]2O[C@@]3(C)CC[C@H]4[C@H](C)CC[C@@H]1[C@@]24OO3.O=C(O)C(=O)O | – | – | 2 | – | 30.2 | 2040 | 35200 | 17.2 | – | –
CC(CNc1ccnc2cc(Cl)ccc12)NCCO[C@H]1O[C@@H]2O[C@@]3(C)CC[C@H]4[C@H](C)CC[C@@H]([C@H]1C)[C@@]24OO3 (stereo not given in full) | – | 3390 | 1 | 12.2 | 17.1 | 279 | – | – | 9 | –
CC(CNc1ccnc2cc(Cl)ccc12)NCCO[C@H]1O[C@@H]2O[C@@]3(C)CC[C@H]4[C@H](C)CC[C@@H]([C@H]1C)[C@@]24OO3.O=C(O)C(=O)O (stereo not given in full) | 184 | – | 1 | – | – | – | 2750 | 14.9 | 7 | 20.8
C[C@H]1[C@@H](OCCN2CCN(c3ccnc4cc(Cl)ccc34)CC2)O[C@@H]2O[C@@]3(C)CC[C@H]4[C@H](C)CC[C@@H]1[C@@]24OO3 | – | – | 2 | – | – | 193 | 5920 | 30.7 | – | 68.5
C[C@H]1[C@@H](OCCN2CCN(CCNc3ccnc4cc(Cl)ccc34)CC2)O[C@@H]2O[C@@]3(C)CC[C@H]4[C@H](C)CC[C@@H]1[C@@]24OO3 | – | – | 1 | 201 | 276 | – | – | – | – | –
C[C@H]1[C@@H](OCCN2CCN(CCNc3ccnc4cc(Cl)ccc34)CC2)O[C@@H]2O[C@@]3(C)CC[C@H]4[C@H](C)CC[C@@H]1[C@@]24OO3.O=C(O)C(=O)O | – | – | 1 | 29 | 29.2 | 80 | 2320 | – | – | –
C[C@H]1[C@@H](O)O[C@@H]2O[C@@]3(C)CC[C@H]4[C@H](C)CC[C@@H]1[C@@]24OO3 [ARTENIMOL] | – | – | 0.4 | – | – | – | – | – | – | –
CC[C@H]1CN2CCc3cc(OC)c(OC)cc3[C@@H]2C[C@@H]1C[C@H]1NCCc2cc(OC)c(OC)cc21 [EMETINE] | – | – | – | – | – | – | 190 | – | – | –
